Measured values reported in ChEMBL document CHEMBL3632581, “Dimers of Melampomagnolide B Exhibit Potent Anticancer Activity against Hematological and Solid Tumor Cells” (J Med Chem, 2015).

Assays:
U-251 = test: Cytotoxicity against human U251 cells after 48 hrs by SRB assay; format: functional; conditions: U-251, 48 h; for CC50: read-out: LC50 (the source's name)
Method in brief: (§1)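 NCI-60 screen: cells grown in RPMI 1640 with 5% FBS and 2 mM L-glutamine, plated at 5,000–40,000 cells/well by doubling time, and preincubated 24 h at 37 °C before drug. Drug was diluted from DMSO stock and given at five concentrations, 10−4 to 10−8 M, for 48 h. Cells fixed with cold TCA, SRB stained, OD read at 515 nm against time-zero and vehicle plates. LC50 taken as the concentration that halves cell population through cell death.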

T47D = test: Cytotoxicity against human T47D cells after 48 hrs by SRB assay; format: functional; conditions: for CC50: read-out: LC50 (the source's name); method in brief: as §1
[1] = Cytotoxicity against human EKVX cells after 48 hrs by SRB assay; format: functional
Method in brief: (§2)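 NCI-60 five-dose screen at 10−8 to 10−4 M. Cells were plated at 5,000–40,000/well in RPMI 1640 with 5% FBS and 2 mM L-glutamine, then preincubated 24 h, and time-zero plates were TCA-fixed. Compound was added from DMSO stocks and exposed 48 h at 37 °C. Cells were TCA-fixed, SRB-stained, and read at 515 nm. LC50 is the concentration halving the cell population through cell death.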

[2] = Antileukemic activity against human M9-ENL1 cells after 24 hrs by annexin V/7-AAD staining-based flow cytometric analysis; format: functional, cell-based
Method in brief: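 M9-ENL1 cells in alpha-MEM with 5% human plasma, 20% FBS, SCF, IL-3, IL-7 and FLT3. Drug came from a DMSO stock diluted in PBS (≤0.5% DMSO final), for 24 h over 0.5-10 μM. Cells negative for both annexin V and 7-AAD were taken as non-apoptotic and normalized to vehicle. EC50 read from dose-response curves, triplicate.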

CCRF-CEM = test: Cytotoxicity against human CCRF-CEM cells after 48 hrs by SRB assay; format: functional; conditions: for CC50: read-out: LC50 (the source's name); method in brief: as §2
RXF 393 = test: Cytotoxicity against human RXF393 cells after 48 hrs by SRB assay; format: functional; conditions: RXF 393, 48 h; for CC50: read-out: LC50 (the source's name); method in brief: as §2
[3] = Antileukemic activity against human AML02 cells after 24 hrs by annexin V/7-AAD staining-based flow cytometric analysis; format: functional, cell-based
Method in brief: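 Primary AML specimens from consenting donors, isolated by Ficoll-Paque gradient and sometimes cryopreserved. Cells were held 1 h in serum-free IMDM with 20% BIT 9500, LDL and β-mercaptoethanol before drug (DMSO stock diluted in PBS, ≤0.5% DMSO final). Exposure was 24 h over 0.5-10 μM. Annexin V/7-AAD double-negative cells, normalized to vehicle, gave the EC50. Run in triplicate.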

NCI-H522 = test: Cytotoxicity against human NCI-H522 cells after 48 hrs by SRB assay; format: functional; conditions: NCI-H522, 48 h; for CC50: read-out: LC50 (the source's name); method in brief: as §2
NCI-H23 = test: Cytotoxicity against human NCI-H23 cells after 48 hrs by SRB assay; format: functional; conditions: NCI-H23, 48 h; for CC50: read-out: LC50 (the source's name); method in brief: as §2
SW-620 = test: Cytotoxicity against human SW620 cells after 48 hrs by SRB assay; format: functional; conditions: SW-620, 48 h; for CC50: read-out: LC50 (the source's name); method in brief: as §1
M14 = test: Cytotoxicity against human M14 cells after 48 hrs by SRB assay; format: functional; conditions: M14, 48 h; for CC50: read-out: LC50 (the source's name); method in brief: as §2
CAKI-1 = test: Cytotoxicity against human Caki1 cells after 48 hrs by SRB assay; format: functional; conditions: CAKI-1, 48 h; for CC50: read-out: LC50 (the source's name); method in brief: as §2
LOX IMVI = test: Cytotoxicity against human LOXIMVI cells after 48 hrs by SRB assay; format: functional; conditions: for CC50: read-out: LC50 (the source's name); method in brief: as §2
MDA-MB-468 = test: Cytotoxicity against human MDA-MB-468 cells after 48 hrs by SRB assay; format: functional; conditions: MDA-MB-468, 48 h; method in brief: as §2
MOLT-4 = test: Cytotoxicity against human MOLT4 cells after 48 hrs by SRB assay; format: functional; conditions: MOLT-4, 48 h; for CC50: read-out: LC50 (the source's name); method in brief: as §2
SF-539 = test: Cytotoxicity against human SF539 cells after 48 hrs by SRB assay; format: functional; conditions: SF-539, 48 h; for CC50: read-out: LC50 (the source's name); method in brief: as §2
HL-60(TB) = test: Cytotoxicity against human HL-60(TB) cells after 48 hrs by SRB assay; format: functional; conditions: HL-60, 48 h; for CC50: read-out: LC50 (the source's name); method in brief: as §2
KM12 = test: Cytotoxicity against human KM12 cells after 48 hrs by SRB assay; format: functional; conditions: KM12, 48 h; for CC50: read-out: LC50 (the source's name); method in brief: as §2
PC-3 = test: Cytotoxicity against human PC3 cells after 48 hrs by SRB assay; format: functional; conditions: PC-3, 48 h; method in brief: as §2
MDA-MB-435 = test: Cytotoxicity against human MDA-MB-435 cells after 48 hrs by SRB assay; format: functional; conditions: MDA-MB-435, 48 h; for CC50: read-out: LC50 (the source's name); method in brief: as §2
OVCAR-3 = test: Cytotoxicity against human OVCAR3 cells after 48 hrs by SRB assay; format: functional; conditions: OVCAR-3, 48 h; for CC50: read-out: LC50 (the source's name); method in brief: as §2
OVCAR-4 = test: Cytotoxicity against human OVCAR4 cells after 48 hrs by SRB assay; format: functional; conditions: OVCAR-4, 48 h; for CC50: read-out: LC50 (the source's name); method in brief: as §2
A498 = test: Cytotoxicity against human A498 cells after 48 hrs by SRB assay; format: functional; conditions: A498, 48 h; for CC50: read-out: LC50 (the source's name); method in brief: as §2
SF-295 = test: Cytotoxicity against human SF295 cells after 48 hrs by SRB assay; format: functional; conditions: SF-295, 48 h; for CC50: read-out: LC50 (the source's name); method in brief: as §2
MDA-MB-231 = test: Cytotoxicity against human MDA-MB-231 cells after 48 hrs by SRB assay; format: functional; conditions: MDA-MB-231, 48 h; method in brief: as §2
SNB-75 = test: Cytotoxicity against human SNB75 cells after 48 hrs by SRB assay; format: functional; conditions: SNB-75, 48 h; for CC50: read-out: LC50 (the source's name); method in brief: as §2
SK-MEL-5 = test: Cytotoxicity against human SK-MEL-5 cells after 48 hrs by SRB assay; format: functional; conditions: SK-MEL-5, 48 h; for CC50: read-out: LC50 (the source's name); method in brief: as §2
SF-268 = test: Cytotoxicity against human SF268 cells after 48 hrs by SRB assay; format: functional; conditions: SF-268, 48 h; for CC50: read-out: LC50 (the source's name); method in brief: as §2
UACC-62 = test: Cytotoxicity against human UACC62 cells after 48 hrs by SRB assay; format: functional; conditions: UACC-62, 48 h; for CC50: read-out: LC50 (the source's name); method in brief: as §1
HOP-62 = test: Cytotoxicity against human HOP62 cells after 48 hrs by SRB assay; format: functional; conditions: HOP-62, 48 h; method in brief: as §2
RPMI-8226 = test: Cytotoxicity against human RPMI8226 cells after 48 hrs by SRB assay; format: functional; conditions: RPMI-8226, 48 h; for CC50: read-out: LC50 (the source's name); method in brief: as §2
BT-549 = test: Cytotoxicity against human BT549 cells after 48 hrs by SRB assay; format: functional; conditions: BT-549, 48 h; method in brief: as §2
[4] = read-out: LC50 (the source's name)

## C=C1C(=O)O[C@H]2[C@H]1CC/C(COC(=O)NCCCCNC(=O)OC/C1=C/CC[C@@]3(C)O[C@H]3[C@H]3OC(=O)C(=C)[C@@H]3CC1)=C\CC[C@@]1(C)O[C@@H]21
U-251
  GI50: 2.94 µM
  CC50: 33.3 µM
T47D
  GI50: 1.51 µM
  CC50: > 100 µM
[1]
  GI50: 3.69 µM
[1]; [4]
  CC50: 37.3 µM
[2]
  EC50: 1.5 µM
CCRF-CEM
  GI50: 0.27 µM
  CC50: > 100 µM
RXF 393
  GI50: 1.44 µM
  CC50: 7.84 µM
[3]
  EC50: 2 µM
NCI-H522
  GI50: 0.16 µM
  CC50: 0.84 µM
NCI-H23
  GI50: 2.18 µM
  CC50: 30.4 µM
SW-620
  GI50: 0.58 µM
  CC50: 5.56 µM
M14
  GI50: 1.97 µM
  CC50: 16.3 µM
CAKI-1
  GI50: 10.8 µM
  CC50: 49.1 µM
LOX IMVI
  GI50: 0.51 µM
  CC50: 5.15 µM
MDA-MB-468
  GI50: 0.42 µM
  LC50: 7.76 µM
MOLT-4
  GI50: 1.47 µM
  CC50: > 100 µM
SF-539
  GI50: 1.55 µM
  CC50: 8.84 µM
HL-60(TB)
  GI50: 0.25 µM
  CC50: > 100 µM
KM12
  GI50: 3.18 µM
  CC50: 43.3 µM
PC-3
  GI50: 2.55 µM
  LC50 (concentration killing half the cell population): 30.5 µM
MDA-MB-435
  GI50: 1.24 µM
  CC50: 9.42 µM
OVCAR-3
  GI50: 0.69 µM
  CC50: 4.76 µM
OVCAR-4
  GI50: 1.77 µM
  CC50: 30.5 µM
A498
  GI50: 6.36 µM
  CC50: 43.9 µM
SF-295
  GI50: 13 µM
  CC50: 57.7 µM
MDA-MB-231
  GI50: 1.53 µM
  LC50: 6.83 µM
SNB-75
  GI50: 2.19 µM
  CC50: 66.3 µM
SK-MEL-5
  GI50: 3.33 µM
  CC50: 41.4 µM
SF-268
  GI50: 3.18 µM
  CC50: 51 µM
UACC-62
  GI50: 0.75 µM
  CC50: 7.06 µM
HOP-62
  GI50: 3.84 µM
HOP-62; [4]
  CC50: 46.1 µM
RPMI-8226
  GI50: 0.54 µM
  CC50: > 100 µM
BT-549
  GI50: 1.6 µM
  LC50: 8.23 µM

## C=C1C(=O)O[C@H]2[C@H]1CC/C(COC(=O)NCCCCCNC(=O)OC/C1=C/CC[C@@]3(C)O[C@H]3[C@H]3OC(=O)C(=C)[C@@H]3CC1)=C\CC[C@@]1(C)O[C@@H]21
U-251
  GI50: 3.51 µM
  CC50: 51.5 µM
T47D
  GI50: 1.6 µM
  CC50: > 100 µM
[2]
  EC50: 0.57 µM
CCRF-CEM
  GI50: 0.28 µM
  CC50: > 100 µM
RXF 393
  GI50: 0.85 µM
  CC50: 6.35 µM
[3]
  EC50: 0.9 µM
NCI-H522
  GI50: 0.22 µM
  CC50: 0.88 µM
NCI-H23
  GI50: 2.66 µM
  CC50: 45.5 µM
SW-620
  GI50: 0.43 µM
  CC50: 5.14 µM
M14
  GI50: 1.71 µM
  CC50: 8.2 µM
CAKI-1
  GI50: 16.1 µM
  CC50: 68.1 µM
LOX IMVI
  GI50: 0.46 µM
  CC50: 5.82 µM
MDA-MB-468
  GI50: 1.06 µM
  LC50: 24.7 µM
MOLT-4
  GI50: 1.48 µM
  CC50: > 100 µM
SF-539
  GI50: 1.92 µM
  CC50: 12.7 µM
HL-60(TB)
  GI50: 0.31 µM
  CC50: > 100 µM
KM12
  GI50: 6.53 µM
  CC50: 54.2 µM
PC-3
  GI50: 3.79 µM
  LC50 (concentration killing half the cell population): 49.4 µM
MDA-MB-435
  GI50: 1.51 µM
  CC50: 7.3 µM
OVCAR-3
  GI50: 0.76 µM
  CC50: 5.07 µM
OVCAR-4
  GI50: 2.72 µM
  CC50: 41.9 µM
A498
  GI50: 6.24 µM
  CC50: 47.5 µM
SF-295
  GI50: 11.1 µM
  CC50: 65.2 µM
MDA-MB-231
  GI50: 1.47 µM
  LC50: 6.4 µM
SNB-75
  GI50: 2.2 µM
  CC50: 33.8 µM
SK-MEL-5
  GI50: 3.19 µM
  CC50: 37 µM
SF-268
  GI50: 3.08 µM
  CC50: 42.3 µM
UACC-62
  GI50: 1.41 µM
  CC50: 7.04 µM
RPMI-8226
  GI50: 0.78 µM
  CC50: > 100 µM
BT-549
  GI50: 1 µM
  LC50: 4.96 µM
